One may read the pIC50 as the negative decadic logarithm of the IC50, by convention in mol/L.

pIC50: −log10 of the molar value. The source made the active and inactive calls. No cut-off for these calls is given here.

From ChEMBL document CHEMBL5352420, “Enantioselective synthesis of 4-amino-3,4-dihydrocoumarins and their non-cyclic hydroxyester precursors: Biological evaluation for the treatment of glioblastoma multiforme” (Eur J Med Chem, 2022) come the findings set out here.

Data set [1] is described as follows: Cytotoxicity against mouse N13 cells assessed as cell viability at 0.4 uM incubated for 24 hrs by MTT assay relative to control. The conditions noted are these: read-out: Activity. Format: functional. An outline of the steps: (§1)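 MTT assay (mitochondrial activity). Cells grown at 37 °C, humidified 5% CO2: N13 in RPMI, F98 in DMEM.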
In data set [2] the test system is F98. In words: Cytotoxicity against rat F98 cells assessed as cell viability at 0.4 uM incubated for 24 hrs by MTT assay relative to control. Type of data set: functional. The conditions noted are these: read-out: Activity. The essentials: as §1
A general note: Formazan colour is commonly taken as a measure of viable cells.

The test system of data set [3] is F98. As to the kind of experiment: Cytotoxicity against rat F98 cells assessed as cell growth inhibition incubated for 24 hrs by MTT assay. Format: functional, cell-based. The conditions noted are these: F98, 24 h. The essentials: as §1
Data set [4] concerns F98. As to the kind of experiment: Cytotoxicity in rat F98 cells co-cultured with CM-Dil-labeled mouse N13 cells assessed as decrease in number of rat F98 cells measured after 24 hrs by bright-field microscopy. Type of data set: functional, cell-based. The conditions noted are these: dose <= 100.0 µg/ml. An outline of the steps:
(§2)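 Co-culture. N13 cells pre-labelled with the red membrane dye CM-DiI, then seeded together with F98 cells. Cells exposed to 0, 10 or 100 µg/mL for 24 h. Brightfield and fluorescence images taken on a high-content imager. Cell types separated by automatic segmentation on morphology (N13 rounded, F98 elongated) plus label. Cell counts and percentages of each type reported.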

For data set [5], the system named is N13. In words: Cytotoxicity in CM-Dil-labeled mouse N13 cells co-cultured with rat F98 cells assessed as increase in number of mouse N13 cells upto 100 ug/ml measured after 24 hrs by bright-field microscopy. Format: functional, cell-based. The conditions noted are these: dose <= 100.0 µg/ml. The essentials:
as §2

For data set [6], the system named is N13. As to the kind of experiment: Induction of apoptosis in mouse N13 cells assessed as accumulation at sub G0/G1 phase at 100 ug/ml incubated for 24 hrs by flow cytometry. The conditions noted are these: dose 100.0 µg/ml. Type of data set: functional, cell-based. An outline of the steps:
(§3)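 N13 or F98 cells exposed to 100 µg/mL for 24 h, untreated cells as controls. DNA content measured by flow cytometry. The fraction in the sub-G0/1 region taken as apoptotic cells.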
A general note: In flow cytometry, cells or beads pass a laser one at a time.

In data set [7] the test system is F98. As to the kind of experiment: Induction of apoptosis in rat F98 cells assessed as accumulation at sub G0/G1 phase at 100 ug/ml incubated for 24 hrs by flow cytometry relative to control. The conditions noted are these: dose 100 µg/ml. Type of data set: functional. The essentials:
as §3

Data set [8] in a line: Toxicity in rat assessed as brain injury administered locally in caudate nucleus of brain measured after 30 days by MRI analysis. The conditions noted are these: in vivo, other, 720 h, route it, time 30 day. Type of data set: tissue-based. An outline of the steps:
(§4)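 Non-tumor-bearing rats given a local injection into the caudate nucleus; PBS injected at the same site as control. Brain injury checked by in vivo MRI up to 30 days. Animals watched for external signs of pain or suffering. Survival monitored for 30 days.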

Data set [9] in a line: Toxicity in rat assessed as signs of pain administered locally in caudate nucleus of brain measured after 30 days. Format: tissue-based. The conditions noted are these: in vivo, other, 720 h, route it, time 30 day. The essentials:
as §4

Data set [10] in a line: Toxicity in rat assessed as signs of suffering administered locally in caudate nucleus of brain measured after 30 days. Type of data set: tissue-based. The conditions noted are these: in vivo, other, 720 h, route it, time 30 day. An outline of the steps: as §4
The nature of data set [11]: Toxicity in rat assessed as survival rate administered locally in caudate nucleus of brain measured after 30 days relative to control. Type of data set: tissue-based. The conditions noted are these: in vivo, route it, time 30 day. The essentials:
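Non-tumor-bearing rats received compound by local injection into the caudate nucleus, with PBS injected into the same region as control. Brains were imaged by in vivo MRI (9.4 T) before and 30 days after injection. Animals were watched for signs of pain, and survival over 30 days was plotted as Kaplan-Meier.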

The test system of data set [12] is F98. As to the kind of experiment: Antitumor activity against rat F98 cells xenografted in Fisher rat assessed as necrotic/apoptotic tumor cells at 5 mg/kg, IT measured after 2 days by MRI analysis. Format: functional, organism-based. The conditions noted are these: time 2.0 day.
Data set [13] deals with F98. As to the kind of experiment: Antitumor activity against rat F98 cells xenografted in Fisher rat assessed as average tumor volume at 5 mg/kg, IT measured after 2 days by MRI analysis (reference value: 845 mm^3). Type of data set: functional. The conditions noted are these: time 2 day.
Data set [14] is described as follows: Toxicity in Fisher rat xenografted with rat F98 cells assessed as animal survival at 5 mg/kg, IT measured for 5 days. Type of data set: organism-based. The conditions noted are these: in vivo, other, 120 h, time 5 day. The essentials: (§5)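 F98 glioma cells implanted in rats per an earlier protocol. Tumor volume followed by T₂-weighted MRI (9.4 T, turbo-RARE, TE 33 ms, TR 2500 ms) on days 3, 5, 8, 10, 12 and 15. On day 10 (mean tumor about 325 mm³), compound in PBS was given intratumorally at 5 mg/kg; PBS alone was the control. Survival was plotted as Kaplan-Meier.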

Data set [15] concerns F98. As to the kind of experiment: Antitumor activity against rat F98 cells xenografted in Fisher rat assessed as average tumor volume at 5 mg/kg, IT measured after 5 days by MRI analysis. Format: functional. The conditions noted are these: time 5 day.
Data set [16] is described as follows: Toxicity in Fisher rat xenografted with rat F98 cells assessed as animal survival at 5 mg/kg, IT measured for 16 days. The conditions noted are these: in vivo, other, 384 h, time 16 day. Format: organism-based. An outline of the steps: as §5
Data set [17] can be described thus: Cytotoxicity against mouse N13 cells assessed as cell growth inhibition incubated for 24 hrs by MTT assay. Format: functional, cell-based. The conditions noted are these: N13, 24 h. The essentials: as §1
Data set [18] can be described thus: Cytotoxicity against mouse N13 cells assessed as cell viability at 0.36 uM incubated for 24 hrs by MTT assay relative to control. Type of data set: functional. The conditions noted are these: read-out: Activity. An outline of the steps: as §1
The test system of data set [19] is F98. As to the kind of experiment: Cytotoxicity against rat F98 cells assessed as cell viability at 0.36 uM incubated for 24 hrs by MTT assay relative to control. Format: functional. The conditions noted are these: read-out: Activity. An outline of the steps:
as §1

Data set [20] in a line: Cytotoxicity against mouse N13 cells assessed as cell viability at 0.5 uM incubated for 24 hrs by MTT assay relative to control. The conditions noted are these: read-out: Activity. Type of data set: functional. An outline of the steps:
as §1

The subject of data set [21] is F98. As to the kind of experiment: Cytotoxicity against rat F98 cells assessed as cell viability at 0.5 uM incubated for 24 hrs by MTT assay relative to control. Type of data set: functional. The conditions noted are these: read-out: Activity. The essentials:
as §1

Data set [22] is described as follows: Cytotoxicity against mouse N13 cells assessed as cell viability at 0.31 uM incubated for 24 hrs by MTT assay relative to control. Type of data set: functional. The conditions noted are these: read-out: Activity. The essentials:
as §1

The test system of data set [23] is F98. As to the kind of experiment: Cytotoxicity against rat F98 cells assessed as cell viability at 0.31 uM incubated for 24 hrs by MTT assay relative to control. Format: functional. The conditions noted are these: read-out: Activity. The essentials: as §1
Data set [24] in a line: Cytotoxicity against mouse N13 cells assessed as cell viability at 0.28 uM incubated for 24 hrs by MTT assay relative to control. Type of data set: functional. The conditions noted are these: read-out: Activity. An outline of the steps:
as §1

For data set [25], the system named is F98. In words: Cytotoxicity against rat F98 cells assessed as cell viability at 0.28 uM incubated for 24 hrs by MTT assay relative to control. Format: functional. The conditions noted are these: read-out: Activity. The essentials: as §1
Data set [26] can be described thus: Cytotoxicity against mouse N13 cells assessed as cell viability at 0.34 uM incubated for 24 hrs by MTT assay relative to control. Format: functional. The conditions noted are these: read-out: Activity. The essentials: as §1
Data set [27] has as its system F98. In words: Cytotoxicity against rat F98 cells assessed as cell viability at 0.34 uM incubated for 24 hrs by MTT assay relative to control. The conditions noted are these: read-out: Activity. Type of data set: functional. An outline of the steps:
as §1

In the case of `CCOC(=O)C[C@H](N)c1ccccc1O.Cl`, the viability at 0.4 µM stood at 0% in data set [1] and 60% in the data set with F98 [2]. In addition, the pIC50 with F98 [3] is 3.85. For the same molecule, the Activity result with F98 [4] is “Dose-Dependent Effect”; in the data set on F98 [7], 42%; in [8], “Non-Toxic”; in data set [9] it was “Non-Toxic”; in [10], “Non-Toxic”; in the data set with F98 [13], 370 mm3. The Activity entry in data set [14] is “Non-Toxic”; with F98 [15] it was 815 mm3; in data set [16] it was “Non-Toxic”. Besides, the outcome with N13 [5] and with F98 [12] was Active. Besides, the outcome in the data set on N13 [6] was inactive. Further, the survival at 720 h in data set [11] worked out at 100%.
In the case of `CCOC(=O)C[C@@H](N)c1ccccc1O`, the viability at 0.4 µM in data set [1] turned out to be 40%; with F98 [2], 35%. Besides, the pIC50 in [17] was 3.35; with F98 [3], 3.11.
For `CCOC(=O)C[C@H](N)c1ccc(OC)cc1O`, the viability at 0.36 µM in data set [18] is 55%; in the data set on F98 [19], 45%. Also, the pIC50 was 3.47 in [17] and 3.33 with F98 [3].
For `N[C@H]1CC(=O)Oc2ccccc21`, the results for the viability at 0.5 µM (in [20]; in the data set on F98 [21]) were 15% and 55%, respectively. For the same molecule, the pIC50 was 2.80 in data set [17] and 3.32 in the data set on F98 [3].
In the case of `CCOC(=O)C[C@H](N)c1cc(Br)ccc1O`, the viability at 0.31 µM in data set [22] was found to be 40%; with F98 [23] it was 60%. Besides, the figures for the pIC50 (in [17]; with F98 [3]) were 3.30 and 3.68, respectively.
`CCOC(=O)C[C@H](N)c1cc(OC)ccc1O`: the viability at 0.36 µM amounted to 70% in data set [18] and 5% with F98 [19]. Also, in data set [17], the pIC50 is 4.40.
Take `CCOC(=O)C[C@H](N)c1cc(Br)cc(OC)c1O`: the viability at 0.28 µM (in data set [24]; in the data set with F98 [25]) was 60% throughout. Also, the figures for the pIC50 (in data set [17]; with F98 [3]) were 3.66 and 3.77, respectively.
With `CCOC(=O)C[C@H](N)c1cc([N+](=O)[O-])ccc1O`, the viability at 0.34 µM was determined as 30% in data set [26] and 20% in the data set with F98 [27]. Further, the pIC50 in [17] is 3.18; in the data set with F98 [3], 2.94.
